Assay [1] relates to HL-60. Kind of assay: Cytotoxicity against human HL60 cells after 3 days by MTT assay. Particulars: HL-60, 72 h. The class given is functional, cell-based. An outline of the steps:
(§1)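 Human ATCC lines (MRC-5 normal lung fibroblasts, AGS gastric adenocarcinoma, HL-60 leukemia, SK-MES-1 lung cancer, J82 bladder carcinoma) seeded at 50,000 cells/mL in 96-well plates. Compounds added one day later in medium at 0 up to 100 µM for 3 days. Read-out by MTT reduction against untreated controls, with etoposide as reference. IC50 reported for S- and R-configured compounds.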

Assay [2] deals with J82. Kind of assay: Cytotoxicity against human J82 cells after 3 days by MTT assay. The class given is functional, cell-based. The settings on record: J82, 72 h. The method in brief: as §1
On the technique in general: Formazan colour is commonly taken as a measure of viable cells.

The subject of assay [3] is SK-MES-1. Briefly: Cytotoxicity against human SKMES1 cells after 3 days by MTT assay. The class given is functional, cell-based. Particulars: SK-MES-1, 72 h. The method in brief:
as §1

Assay [4] concerns MRC5. Kind of assay: Cytotoxicity against human MRC5 cells after 3 days by MTT assay. The class given is cell-based. The settings on record: MRC5, 72 h. The method in brief:
as §1

Assay [5] concerns AGS. Briefly: Cytotoxicity against human AGS cells after 3 days by MTT assay. The class given is functional, cell-based. Particulars: 72 h. The method in brief:
as §1

For assay [6], the system named is KB. Kind of assay: Cytotoxicity against human KB cells at 30 uM. The class given is functional.

In general, IC50 refers to the concentration at which inhibition is half-maximal. The low end stands for higher potency, the high end for lower potency.

`CN1CCc2c3n(c4cc(Br)ccc24)C=CCC[C@@H]31`: the IC50 in assay [1] is above 100 µM; in assay [2], 45.5 µM; in assay [3], 91.3 µM; in assay [4], above 100 µM; in assay [5] it was above 100 µM. Besides, the Activity in assay [6] is recorded as 100%.
`C=CCCC[C@H]1c2[nH]c3ccccc3c2CCN1C(=O)OC`: the half-maximal inhibitory concentration (IC50) in assay [1], in assay [2], in assay [3], in assay [4] and in assay [5] was above 100 µM each time.
For the compound `C=CCCC[C@@H]1NCCc2c1[nH]c1cc(Br)ccc21`, the IC50 in assay [1] is above 100 µM; in assay [2] it was 18.9 µM; in assay [3] it was 12.7 µM; in assay [4] it was 18.1 µM; in assay [5], 8.8 µM.
With `COC(=O)N1CCc2c([nH]c3ccccc23)[C@@H]1CCCC(O)CO` (stereo not given in full), the half-inhibitory concentration (IC50) was above 100 µM in assay [1]; above 100 µM in assay [2]; 88.3 µM in assay [3]; above 100 µM in assay [4]; 63.1 µM in assay [5].
For `C=CCCCC1=NCCc2c1[nH]c1ccccc21`, the IC50 in assay [1] is above 100 µM; in assay [2], 47.6 µM; in assay [3] it was 36.1 µM; in assay [4], 44.6 µM; in assay [5], 40.3 µM.
Taken in the same sequence, the figures for `COC(=O)N1CCc2c([nH]c3cc(Br)ccc23)[C@@H]1CCCC(O)CO` (stereo not given in full) were above 100 µM, above 100 µM, above 100 µM, above 100 µM and above 100 µM.
On to `C=CCCCC1=NCCc2c1[nH]c1cc(Br)ccc21`, for which the IC50 in assay [1] was above 100 µM; in assay [2] it was 39.3 µM; in assay [3] it was 39.7 µM; in assay [4] it was 40.1 µM; in assay [5] it was 26.9 µM.
For `CN1CCc2c3n(c4ccccc24)C=CCC[C@@H]31` [DESBROMOARBORESCIDINEB], the IC50 in assay [1] was above 100 µM; in assay [2], 29.5 µM; in assay [3], 32.3 µM; in assay [4], 62.6 µM; in assay [5], 41.7 µM.
Taken in the same sequence, the figures for `C=CCCCC1c2[nH]c3ccccc3c2CCN1C` (stereo not given) were above 100 µM, 76.4 µM, 58.6 µM, 42.2 µM and 34.5 µM.
Regarding `COC(=O)N1CCc2c([nH]c3cc(Br)ccc23)[C@@H]1CCCC=O`, the IC50 in assay [1] worked out at 99.4 µM; in assay [2] it was 74.9 µM; in assay [3] it was 48.2 µM; in assay [4] it was 53.6 µM; in assay [5] it was 21.4 µM.
For the compound `COc1cc([C@@H]2c3cc4c(cc3[C@@H](O[C@@H]3O[C@@H]5CO[C@@H](C)O[C@H]5[C@H](O)[C@H]3O)[C@H]3COC(=O)[C@H]23)OCO4)cc(OC)c1O` [ETOPOSIDE], the IC50 in assay [2] came out at 2.5 µM; in assay [3], 2.8 µM.
`COC(=O)N1CCc2c3n(c4ccccc24)[C@@H](O)CCC[C@@H]31`: the IC50 in assay [1] was determined as 96.6 µM; in assay [2], 72.8 µM; in assay [3], 25.1 µM; in assay [4], 35.7 µM; in assay [5] it was 16.8 µM.
With `C=CCCC[C@@H]1NCCc2c1[nH]c1ccccc21`, the IC50 was 69.3 µM in assay [1]; 25.7 µM in assay [2]; 19.1 µM in assay [3]; 20.1 µM in assay [4]; 14.3 µM in assay [5].
For `C=CCCCC1c2[nH]c3cc(Br)ccc3c2CCN1C` (stereo not given), the IC50 was above 100 µM in assay [1]; 78.8 µM in assay [2]; 75.8 µM in assay [3]; 78.9 µM in assay [4]; 69.9 µM in assay [5].
The matching figures for `CN1CCc2c3n(c4ccccc24)[C@@H](O)CCC[C@@H]31` [DESBROMOARBORESCIDINE C]: above 100 µM, above 100 µM, above 100 µM, above 100 µM and above 100 µM.
Regarding `CN1CCc2c3n(c4cc(Br)ccc24)[C@@H](O)CCC[C@@H]31`, the IC50 in assay [1] was above 100 µM; in assay [2] it was above 100 µM; in assay [3], above 100 µM; in assay [4], 31.9 µM; in assay [5] it was 30.9 µM. In assay [6], this compound registered an Activity of 100%.
Take `Brc1ccc2c3c([nH]c2c1)[C@@H]1CCCCN1CC3` [ARBORESCIDINE A]: the IC50 in assay [1] was 34.5 µM; in assay [2], above 100 µM; in assay [3] it was above 100 µM; in assay [4], 71.6 µM; in assay [5] it was 65.3 µM. Further, the Activity in assay [6] came to 100%.
With `COC(=O)N1CCc2c3n(c4cc(Br)ccc24)[C@@H](O)CCC[C@@H]31`, the IC50 in assay [1] was above 100 µM; in assay [2], 16.4 µM; in assay [3], 18.1 µM; in assay [4] it was 60 µM; in assay [5] it was 22.8 µM.
